Data published in ChEMBL document CHEMBL4334542, “Antimalarial N 1,N 3-Dialkyldioxonaphthoimidazoliums: Synthesis, Biological Activity, and Structure-activity Relationships” (ACS Med Chem Lett, 2020).
Active and inactive are the calls of the source. No cut-off for these calls is given here.

Legend:
[1] = test system: Plasmodium falciparum; assay: Antimalarial activity against Plasmodium falciparum NF54 late gametocytes transfected with luciferase gene incubated for 48 hrs by luciferase reporter gene assay; assay type: functional, organism-based; conditions: NF54, 48 h
Procedure, shortened: (§1)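 Gametocytes of NF54-Pfs16-GFP-Luc, early (>95% stage II/III) or late (>90% stage IV/V); luciferase read-out. IC50 is the concentration giving 50% reduction of luminescence; mean ± SEM of n = 3 independent biological replicates.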

[2] = test system: Plasmodium falciparum; assay: Antimalarial activity against asexual stage of Plasmodium falciparum K1 assessed as reduction in parasite growth incubated for 96 hrs by SYBR Green I dye-based fluorescence assay; assay type: functional, organism-based; conditions: K1, 96 h
Procedure, shortened: (§2)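 Asexual NF54, K1 and W2 parasites; proliferation read as SYBR Green I fluorescence. IC50 is the concentration giving 50% of the net SYBR Green I fluorescence of untreated control cultures; mean ± SEM of n = 3 independent biological replicates.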

[3] = test system: Plasmodium falciparum; assay: Antimalarial activity against asexual stage of Plasmodium falciparum W2 assessed as reduction in parasite growth incubated for 96 hrs by SYBR Green I dye-based fluorescence assay; assay type: functional, organism-based; conditions: W2, 96 h
[4] = test system: Plasmodium falciparum; assay: Antimalarial activity against Plasmodium falciparum NF54 early gametocytes transfected with luciferase gene incubated for 48 hrs by luciferase reporter gene assay; assay type: functional, organism-based; conditions: NF54, 48 h; procedure, shortened: as §1
[5] = test system: Plasmodium falciparum; assay: Antimalarial activity against asexual stage of Plasmodium falciparum NF54 assessed as reduction in parasite growth incubated for 96 hrs by SYBR Green I dye-based fluorescence assay; assay type: functional, organism-based; conditions: NF54, 96 h; procedure, shortened: as §2
[6] = test system: CHO-K1; assay: Cytotoxicity against CHOK1 cells assessed as reduction in cell viability incubated for 48 hrs by CellTiter 96 aqueous one solution assay; assay type: cell-based; conditions: Cricetulus griseus, CHO-K1, 48 h
Procedure, shortened: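 Cell growth measured by a tetrazolium dye assay. IC50 is the concentration reducing growth by 50% relative to untreated cultures; mean ± SD of n = 3 separate determinations.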

[7] = test system: Plasmodium falciparum; assay: Antimalarial activity against asexual stage of Plasmodium falciparum Dd2 infected in erythrocytes assessed as reduction in parasite growth incubated for 48 hrs under hypoxic condition by Hoechst 33342 staining based flow cytometry; assay type: functional, organism-based; conditions: Dd2, 48 h
Procedure, shortened: (§3)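 Asexual Dd2 and 3D7 parasites in erythrocytes; DNA content of infected cells measured by Hoechst 33342 staining and FACS. IC50 is the concentration giving 50% of the net fluorescence of untreated control cultures; mean ± SD of n = 3 separate determinations.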

[8] = test system: Plasmodium falciparum; assay: Antimalarial activity against asexual stage of Plasmodium falciparum 3D7 infected in erythrocytes assessed as reduction in parasite growth incubated for 48 hrs under hypoxic condition by Hoechst 33342 staining based flow cytometry; assay type: functional, organism-based; conditions: 3D7, 48 h; procedure, shortened: as §3
[9] = test system: Plasmodium falciparum; assay: Antimalarial activity against Plasmodium falciparum K1 incubated for 48 hrs by [3H]-hypoxanthine incorporation assay; assay type: functional, organism-based
[10] = test system: Plasmodium falciparum; assay: Antimalarial activity against Plasmodium falciparum NF54 incubated for 48 hrs by [3H]-hypoxanthine incorporation assay; assay type: functional, organism-based
[11] = test system: Plasmodium falciparum; assay: Antimalarial activity against Plasmodium falciparum TM90C2B incubated for 48 hrs by [3H]-hypoxanthine incorporation assay; assay type: functional, organism-based
[12] = Redox cycling activity of the compound […] measured after 45 mins by phenol red reagent based horseradish peroxidase coupled assay
Procedure, shortened: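 Redox cycling EC50 determined by the phenol red horseradish peroxidase assay.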

[13] = test system: Plasmodium falciparum; assay: Antimalarial activity against asexual stage of Plasmodium falciparum NF54 assessed as reduction in parasite growth at 1 uM incubated for 96 hrs by SYBR Green I dye-based fluorescence assay relative to control; assay type: functional; parameters: scale not given: the % may be the effect or the level left
[14] = test system: Plasmodium falciparum; assay: Antimalarial activity against sexual stage of Plasmodium falciparum 3D7 gametocytes assessed as reduction in parasite growth incubated for 3 days by alamar blue staining based assay; assay type: functional, organism-based; conditions: 3D7, 72 h
[15] = test system: Plasmodium falciparum; assay: Antimalarial activity against asexual stage of Plasmodium falciparum 3D7 infected in O-positive erythrocytes assessed as reduction in parasite growth incubated for 72 hrs by SYBR Green I dye-based spectrophotometric analysis; assay type: functional, organism-based; conditions: 3D7, 72 h

| IC50 [1] [nM] | IC50 [4] [nM] | SMILES | IC50 [2] [nM] | IC50 [3] [nM] | IC50 [5] [nM] | IC50 [6] [µM] | IC50 [7] [nM] | IC50 [8] [nM] | other results |
| --- | --- | --- | --- | --- | --- | --- | --- | --- | --- |
| 551 | 143 | CCCCCC[n+]1c2c(n(CC(C)C)c1C)C(=O)c1ccccc1C2=O | 10 | 5.28 | 6.2 |  |  |  |  |
|  |  | CCn1c2c([n+](CC)c1C)C(=O)c1ccccc1C2=O |  |  |  | 14.7 | 19.1 | 6 |  |
| 812 | 337 | Cc1n(CC(C)C)c2c([n+]1CC(C)C)C(=O)c1ccccc1C2=O | 12.5 | 5.75 | 9.19 |  |  |  |  |
|  |  | O=C1C(O)=C([C@H]2CC[C@H](c3ccc(Cl)cc3)CC2)C(=O)c2ccccc21 [ATOVAQUONE] |  |  |  |  | 2.5 | 2.8 | IC50 [9]: 0.5 nM; IC50 [10]: 0.4 nM; IC50 [11]: 11500 nM |
|  |  | Cc1n(C(C)C)c2c([n+]1C1CC1)C(=O)c1ccccc1C2=O |  |  |  | 14.6 | 25 | 15.8 |  |
| 1090 | 41 | Cc1n(CC(C)C)c2c([n+]1C)C(=O)c1ccccc1C2=O | 3.4 | 1.85 | 1.92 |  |  |  |  |
|  |  | COCC[n+]1c2c(n(Cc3cnccn3)c1C)C(=O)c1ccccc1C2=O [SEPANTRONIUM BROMIDE] |  |  |  |  | 45.9 | 38.6 |  |
|  |  | CCn1c2c([n+](C3CC3)c1C)C(=O)c1ccccc1C2=O |  |  |  | 6.6 | 35 | 66.1 |  |
|  |  | CCCC[n+]1c2c(n(CCC)c1C)C(=O)c1ccccc1C2=O |  |  |  | 26.8 | 20.9 | 18.8 |  |
| 237 | 370 | CCCCCCCCCC[n+]1c2c(n(CC(C)C)c1C)C(=O)c1ccccc1C2=O | 13.3 | 6.1 | 4.96 |  |  |  |  |
|  |  | Cc1n(C)c2c([n+]1C)C(=O)c1ccccc1C2=O |  |  |  | 5.7 | 26.5 | 22.6 |  |
| 689 | 229 | Cc1n(CC(C)C)c2c([n+]1C(C)C)C(=O)c1ccccc1C2=O | 4.22 | 1.96 | 2.36 |  |  |  |  |
|  |  | CCn1c(C)nc2c1C(=O)c1ccccc1C2=O |  |  |  |  |  |  | Activity [12]: inactive; Activity [13]: <=50% |
|  |  | O=C1C=CC(=O)C=C1 [BENZOQUINONE] |  |  |  |  |  |  | Activity [13]: 20 - 40% |
| 275 | 181 | CCCC[n+]1c2c(n(CC(C)C)c1C)C(=O)c1ccccc1C2=O | 9.85 | 5.1 | 7.2 |  |  |  |  |
|  |  | CCOc1ccc(-[n+]2c3c(n(C)c2C)C(=O)c2ccccc2C3=O)cc1 |  |  |  |  |  |  | EC50 [14]: 93 nM; EC50 [15]: 1 nM |
|  |  | CCCn1c2c([n+](C3CC3)c1C)C(=O)c1ccccc1C2=O |  |  |  | 5.5 | 20.7 | 331 |  |
|  |  | CC[n+]1c2c(n(C(C)C)c1C)C(=O)c1ccccc1C2=O |  |  |  | 15.1 | 11.7 | 61.5 |  |
| 832 | 139 | Cc1n(CC(C)C)c2c([n+]1C1CC1)C(=O)c1ccccc1C2=O | 5.85 | 2.55 | 3.94 |  |  |  |  |
|  |  | Cc1n(C)c2c([n+]1C1CC1)C(=O)c1ccccc1C2=O |  |  |  | 3.1 | 30.4 | 25.7 |  |
|  |  | Cc1n(C)c2c([n+]1C(C)C)C(=O)c1ccccc1C2=O |  |  |  | 4.7 | 16.1 | 4.8 |  |

| IC50 [1] [nM] | IC50 [4] [nM] | SMILES | IC50 [2] [nM] | IC50 [3] [nM] | IC50 [5] [nM] | IC50 [6] [µM] | IC50 [7] [nM] | IC50 [8] [nM] | other results |
| --- | --- | --- | --- | --- | --- | --- | --- | --- | --- |
|  |  | CCC[n+]1c2c(n(C)c1C)C(=O)c1ccccc1C2=O |  |  |  | 3.9 | 14.3 | 4.8 |  |
| 842 | 269 | CCC[n+]1c2c(n(CC(C)C)c1C)C(=O)c1ccccc1C2=O | 4.42 | 2.12 | 2.97 |  |  |  |  |
|  |  | Cc1nc2c(n1C)C(=O)c1ccccc1C2=O |  |  |  |  |  |  | Activity [12]: inactive; Activity [13]: <=50% |
|  |  | Cc1nc2c(n1C(C)C)C(=O)c1ccccc1C2=O |  |  |  |  |  |  | Activity [12]: inactive; Activity [13]: <=50% |
|  |  | CCCC[n+]1c2c(n(C)c1C)C(=O)c1ccccc1C2=O |  |  |  | 13.1 | 14.1 | 4.3 |  |
|  |  | CCOc1ccc(N(C(C)=O)C2=C(NC)C(=O)c3ccccc3C2=O)cc1 |  |  |  |  |  |  | EC50 [14]: 122 nM; EC50 [15]: 1 nM |
|  |  | CCCC[n+]1c2c(n(C(C)C)c1C)C(=O)c1ccccc1C2=O |  |  |  | 80.3 | 14.9 | 11.6 |  |
| 1020 | 33 | CC[n+]1c2c(n(CC(C)C)c1C)C(=O)c1ccccc1C2=O | 3.1 | 1.62 | 1.63 |  |  |  |  |
| 143 | 95 | CN(C)c1ccc2nc3ccc(N(C)C)cc3[s+]c2c1 [METHYLENE BLUE ANHYDROUS] |  |  |  |  |  |  |  |
|  |  | CCOc1ccc(N(C(C)=O)C2=C(N(C)C)C(=O)c3ccccc3C2=O)cc1 |  |  |  |  |  |  | EC50 [14]: 319 nM; EC50 [15]: 32 nM |
| 174 | 361 | CCCCCCCCCCCC[n+]1c2c(n(CC(C)C)c1C)C(=O)c1ccccc1C2=O | 11.2 | 5.5 | 4.3 |  |  |  |  |
|  |  | CCCn1c(C)nc2c1C(=O)c1ccccc1C2=O |  |  |  |  |  |  | Activity [12]: inactive; Activity [13]: <=50% |
|  |  | CCCn1c2c([n+](CCC)c1C)C(=O)c1ccccc1C2=O |  |  |  | 16.2 | 11.3 | 26.9 |  |
|  |  | CC1=CC(=O)c2ccccc2C1=O [MENADIONE] |  |  |  |  |  |  | Activity [13]: 20 - 40% |
|  |  | CCCCn1c(C)nc2c1C(=O)c1ccccc1C2=O |  |  |  |  |  |  | Activity [12]: inactive; Activity [13]: <=50% |
| 164 | 39 | CCCCCCCC[n+]1c2c(n(CC(C)C)c1C)C(=O)c1ccccc1C2=O | 8.23 | 3.6 | 4.36 |  |  |  |  |
|  |  | CC[n+]1c2c(n(C)c1C)C(=O)c1ccccc1C2=O |  |  |  | 3.6 | 19.9 | 8.4 |  |
|  |  | CCCCn1c2c([n+](C3CC3)c1C)C(=O)c1ccccc1C2=O |  |  |  | 10.1 | 20.8 | 182 |  |
|  |  | CCCCn1c2c([n+](CCCC)c1C)C(=O)c1ccccc1C2=O |  |  |  | 30.4 | 43.6 | 50.5 |  |
|  |  | Cc1n(C2CC2)c2c([n+]1C1CC1)C(=O)c1ccccc1C2=O |  |  |  | 42.5 | 38.6 | 41.5 |  |

| SMILES | IC50 [1] [nM] | IC50 [4] [nM] | IC50 [2] [nM] | IC50 [3] [nM] | IC50 [5] [nM] | IC50 [6] [µM] | IC50 [7] [nM] | IC50 [8] [nM] | other results |
| --- | --- | --- | --- | --- | --- | --- | --- | --- | --- |
| CCCn1c2c([n+](CC)c1C)C(=O)c1ccccc1C2=O | 709 | 390 | 6.5 | 4.94 | 3.45 | 8.2 | 8.4 | 3.7 | Activity [12]: Active; IC50 [9]: 2.2 nM; IC50 [10]: 1.2 nM; IC50 [11]: 2.2 nM |
| CCCn1c2c([n+](C(C)C)c1C)C(=O)c1ccccc1C2=O | 567 | 162 | 3.1 | 2.2 | 2.28 | 26.8 | 8 | 4 | Activity [12]: Active; IC50 [9]: 2.1 nM; IC50 [10]: 1 nM; IC50 [11]: 1.8 nM |
| CCCCn1c2c([n+](CC)c1C)C(=O)c1ccccc1C2=O | 320 | 268 | 2.4 | 2.88 | 1.64 | 37 | 9.1 | 4.2 | Activity [12]: Active; IC50 [9]: 1.8 nM; IC50 [10]: 1 nM; IC50 [11]: 1.4 nM |
| C[C@H]1[C@H](OC(=O)CCC(=O)O)O[C@@H]2O[C@@]3(C)CC[C@H]4[C@H](C)CC[C@@H]1[C@@]24OO3 [ARTESUNATE] | 259 | 63 | 3.26 |  | 3 |  | 13.3 | 22.8 | IC50 [9]: 1.4 nM; IC50 [10]: 3.2 nM; IC50 [11]: 2.7 nM |
